SENP8 block-1 – SENP8 (human) protease inhibition. Q96LD8. recombinant SENP8, Nedd8 substrate fluorescence. inhibition, % at 20 µM. hit rate 0.64% among 360,000; in the data active = inhibition mostly above about 40%, no sharp cut-off; inactive = mostly below about 27%
Target sequence (Q96LD8 whole entry, looked up): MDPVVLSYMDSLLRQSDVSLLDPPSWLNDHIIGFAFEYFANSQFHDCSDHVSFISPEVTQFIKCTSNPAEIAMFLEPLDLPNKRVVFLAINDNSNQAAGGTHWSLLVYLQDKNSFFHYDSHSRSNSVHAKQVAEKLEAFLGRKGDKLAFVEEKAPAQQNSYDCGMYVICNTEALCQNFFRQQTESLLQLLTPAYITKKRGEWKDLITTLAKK
SENP8 block-2 – SENP8 protease inhibition | Q96LD8 | purified SENP8, Z-RLRGG-aminoluciferin cleavage, luminescence | inhibition, % at 10 µM | hit rate 1.2% among 330,000; in the data active = inhibition above about 50%
SENP7 block – SENP7 protease inhibition; Q9BQF6; inhibition, % at 5 µM; recombinant SENP7, Z-RLRGG-aminoluciferin luminescence, 40 min; hit rate 1.5% among 330,000; AID 434973;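 active = inhibition above about 50% at the single test dose, limit read from the data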;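 note: plate controls were DMSO with enzyme for no effect and no enzyme buffer wells for full effect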
Target sequence (Q9BQF6 706-1050 limits assumed): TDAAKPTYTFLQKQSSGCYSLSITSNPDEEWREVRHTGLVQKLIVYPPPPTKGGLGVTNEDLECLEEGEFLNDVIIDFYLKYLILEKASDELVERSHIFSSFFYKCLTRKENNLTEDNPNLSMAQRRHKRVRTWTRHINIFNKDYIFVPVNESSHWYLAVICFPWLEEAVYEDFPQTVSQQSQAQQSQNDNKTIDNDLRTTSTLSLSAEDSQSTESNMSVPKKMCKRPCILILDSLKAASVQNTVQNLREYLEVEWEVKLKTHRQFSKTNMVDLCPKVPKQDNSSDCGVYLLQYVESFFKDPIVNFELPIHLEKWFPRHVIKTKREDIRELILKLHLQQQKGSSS
SENP6 block – inhibitors of human SENP6 protease. Q9GZR1. Recombinant SENP6 catalytic domain, aminoluciferin luminescence. inhibition, % at 10 µM. hit rate 1.8% among 330,000. AID 2599;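 active = inhibition above about 50% at the single tested dose, limit read from the data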;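 note: plate controls were DMSO wells with enzyme for no effect and DMSO wells lacking enzyme for full effect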
HSP90 refold inh – blocks HSP90-mediated luciferase refolding in reticulocyte lysate. Rabbit reticulocyte lysate, luciferase refolding luminescence, 3 h. inhibition, % at 5.6 µM. hit rate 0.91% among 290,000;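 active = inhibition above the screen-wide mean plus 3 SD, computed separately per campaign, cut at about 16% in these data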;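 note: 0% = DMSO wells and 100% = 60 µM geldanamycin wells; inhibitors lower the luminescence because luciferase stays unfolded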
SENP1 FRET inh – SENP1 (human) catalytic domain inhibition; recombinant SENP1 catalytic domain, CyPet-SUMO1-YPet FRET cleavage; hit rate 0.21% among 360,000; inhibition, % at 10 µM; AID 624204; Q9P0U3;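 active = inhibition at least 30% at 10 µM, raw YFP signal under a set limit, fluorescence ratio 0.5 to 1.5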;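 note: 0% = enzyme with DMSO and 100% = no enzyme wells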
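Material: hSENP1 catalytic domain, recombinant; medium: Tris pH 8 with BME, BSA, NP40 and catalase; compound: single concentration of 10 µM compound, 0.5% DMSO final; technique: FRET read of cyan and yellow fluorescence; timing: 50 min enzyme reaction, room temperature, light-protected; reagent: SFCypet-SUMO1-SFYpet substrate at 25 nM; control set: no-enzyme low, enzyme-DMSO high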
SENP8 inh conf – confirmation of human SENP8 protease inhibitors | shares compounds with SENP8 block-1 | purified SENP8, Nedd8-AMC/pro-Nedd8 cleavage fluorescence, 30 min | inhibition, % at 25 µM | hit rate 15% among 1,400 | AID 624319; in the data active = inhibition mostly above about 39%, no sharp cut-off; inactive = mostly below about 34%
* = called active by the depositor; / = not tested or not shown. Hits are enriched below; roughly 2.9% of the tested compounds scored in any of these assays.

SMILES	SENP8 block-1	SENP8 block-2	SENP7 block	SENP6 block	HSP90 refold inh	SENP1 FRET inh	SENP8 inh conf
Cc1ccc(CNCCC2=CCCCC2)cc1	14	-2	10	-7	-5	0	/
CCOc1ccc(N/C=C/C(=O)c2ccc(C)cc2)c([N+](=O)[O-])c1	43*	-7	-7	-13	6	11	19
COc1ccc(OCc2nnc(NC(=O)Nc3ccc(F)cc3)s2)cc1	8	-5	6	-11	-1	0	/
O=C(NCc1ccccc1)c1ncn[nH]1	12	2	6	-18	0	0	/
CC1=C([N+](=O)[O-])C(c2ccccc2Cl)NC(=O)N1C (stereo not given)	14	4	-1	15	-1	-1	/
CN(C)/C=C(\C#N)C(=O)N/N=C/c1ccccc1	-1	-1	-5	-1	-6	-1	/
NC(=O)CC(NC(=O)c1ccccc1)c1ccc(NC2CCCCC2)c([N+](=O)[O-])c1 (stereo not given)	43*	-10	9	-16	/	5	18
CC(Nc1c([N+](=O)[O-])c(=O)oc2ccccc12)C(Cl)c1ccccc1 (stereo not given)	52*	2	4	-13	-1	-1	11
CC(=O)c1cccc(NS(=O)(=O)N2CCCCC2)c1	41*	-3	-1	15	-3	2	4
O=[N+]([O-])c1cc([N+](=O)[O-])c2n[nH]c(-c3ccccc3)c2c1	35*	6	5	-11	-3	6	8
CCn1c(SCC(=O)Nc2ccc(N(C)C)cc2)nnc1-c1cccc(C)c1	25	-4	1	-4	4	-1	/
O=[N+]([O-])c1ccc(N/N=C/c2sc(N3CCOCC3)nc2-c2ccccc2)c(S(=O)(=O)Nc2ccc(Cl)cc2)c1	53*	/	/	/	7	-8	20
COc1ccc(CNC(=O)[C@@H](NC(=O)C2CCN(C(=O)[C@@H](N)CC(C)C)CC2)C(C)C)cc1	52*	-6	13	-10	8	1	9
CC(C)C[C@H](N)C(=O)N1CCC(C(=O)N[C@H](C(=O)NC(C)c2ccccc2)C(C)C)CC1 (stereo not given in full)	42*	4	-8	7	0	0	11
COC(=O)Cc1c(C)[nH]n(-c2cc(Cl)cc(Cl)c2)c1=O	59*	0	13	17	1	1	12
CNc1nnc(-c2ccncc2)s1	-290	-2	-3	-11	2	1	/
CCCNc1nc(N)nc(-c2cc(Cl)ccc2OC)n1	15	-8	-2	1	0	2	/
CC(C)(C)NC(=O)CSc1ncccc1-c1nc2ccccc2[nH]1	-278	4	5	-16	0	-2	/
CC(C)(C)c1ccc(NC(=O)COC(=O)c2ccc([N+](=O)[O-])s2)cc1	20	/	/	/	9	-1	/
ON=Cc1ccnc2ccccc12	-12	/	/	/	/	1	/
CNc1ccc([N+](=O)[O-])cc1-c1nc2ccccc2[nH]c1=O	42*	7	-10	0	0	6	15
CC(C)Sc1nnc(NC(=O)c2ccc3c(c2)OCO3)s1	-100	-18	-1	-16	-3	3	/
COc1cccc(CC2(CO)CCCN(Cc3ccc(OC)c(C)c3OC)C2)c1 (stereo not given)	12	-5	6	3	-2	-10	/
Nn1c(-c2ccccc2Cl)nnc1-c1ccccc1Cl	40*	-6	9	13	0	1	9
COc1cc(O)c2c(c1)OC(c1ccc(O)cc1)CC2=O (stereo not given)	74*	6	0	-9	-8	-3	18
SMILES	SENP8 block-1	SENP8 block-2	SENP7 block	SENP6 block	HSP90 refold inh	SENP1 FRET inh	SENP8 inh conf
COc1ccccc1NC(=O)CSC(N)=O	46*	-4	-4	-10	-5	2	17
COc1ccc(NC(=O)c2cccnc2Nc2ccc(OC)cc2)cc1	18	-7	4	-7	2	0	/
C[N+](C)(C)C[C@H](O)CC(=O)[O-]	45*	2	-3	-8	/	-1	14
CN1CCC(=NNC(=O)C(=O)NC2CCCC2)CC1	40*	4	7	2	1	0	5
O=C(C#Cc1ccccc1)Nc1ccc(F)cc1	8	6	-1	20	-7	3	/
CCOC(=O)c1sc(N)c(C#N)c1CSc1nc2ccc(OCC)cc2[nH]1	13	0	3	2	1	-4	/
CCOc1ccc(C(c2c(C)[nH][nH]c2=O)c2c(C)[nH][nH]c2=O)cc1OC	54*	-2	10	-3	2	1	35
O=c1c2ccccc2sc2ccccc12	-368	/	/	/	/	-212	/
NS(=O)(=O)c1ccc(NC(=O)CCC(=O)c2ccc(Cl)s2)cc1	6	0	5	-29	-2	-2	/
NCCNc1ccc(C(=O)N2c3ccccc3Sc3ccccc32)cc1[N+](=O)[O-]	52*	-18	0	-21	7	4	21
O=C1OC(c2ccccc2)(c2ccc3cc(O)ccc3c2)c2ccccc21 (stereo not given)	6	/	/	/	/	0	/
C/C=C/c1ccc(O)c(OC)c1	17	-16	-18	-10	/	0	/
CC(=O)Nc1ccc(S(=O)(=O)N[C@@H](C)C(=O)OCc2cc([N+](=O)[O-])cc3c2OCOC3)cc1	45*	4	3	12	1	3	-1
O=C(NCCNc1ccc([N+](=O)[O-])cc1C(F)(F)F)c1ccccc1F	44*	5	7	0	-1	2	14
CC1=NN(Cc2ccccc2)C(=O)C1	43*	4	12	9	4	2	26
O=C(Nc1ccc(F)cc1)c1ccc2snnc2c1	2	4	2	-1	-4	-1	/
Cc1ccc(C(=O)NC(C)(COc2nonc2C)COc2nonc2C)cc1	12	-9	-10	-24	2	0	/
COC(=O)CCCC1=CC2=CC(=O)C(C)(OC(=O)c3cccs3)C(=O)C2=CN1C1CCCC1 (stereo not given)	46*	9	3	7	/	-15	49*
NS(=O)(=O)c1ccc(CCNC(=O)COC(=O)c2ccc([N+](=O)[O-])o2)cc1	47*	14	7	16	/	1	89*
CC(=O)C1=C(C)NC(C)=C(C(C)=O)C1c1ccccc1	41*	11	0	2	-2	2	11
NC(=O)CC(NC(=O)c1ccccc1)c1ccc(NCCc2ccc(Cl)cc2)c([N+](=O)[O-])c1 (stereo not given)	44*	-5	1	1	/	16	-1
Cc1ccc2[nH]c(C)c(/C=C/c3cc[n+](C)cc3)c2c1	40*	7	1	-6	2	-24	32

Assay outcomes from PubChem.
